An excerpt weighted towards active compounds, which were near 3.1% of everything screened.
ADAM17 inh: ADAM17 inhibition, QFRET primary screen. AID 720648. inhibition, % at 6.95 µM. 370,000 tested, 0.83% active. recombinant ADAM17, EDANS/DABCYL FRET peptide cleavage;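 active = inhibition above the mean of compounds lying between control limits plus 3 SD, set per campaign, cut at about 8.5% in these data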;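 also: 0% = DMSO-only wells as the low control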
MPTP inh: inhibitors of mitochondrial permeability transition pore | isolated mouse mitochondria, Ca2+ swelling absorbance, 30 min | inhibition, % at 10 µM | 360,000 tested, 1.4% active | AID 602449;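 active = inhibition of 50% or more, scaled per plate between neutral and stimulator controls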;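 also: 0% = DMSO wells given calcium and 100% = 1 mM EGTA wells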
aDG glyco up: alpha-DG glycosylation activation | Pro5-aDG cells, alpha-DG glycosylation AlphaScreen (IIH6); 0% Pro5, 100% B10-LARGE cell signal | activation, % at 10 µM | 360,000 tested, 0.22% active;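 active = activation of at least 8% versus controls, or a plate z-score of at least 8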;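 also: Pro5 are CHO cells carrying HIG-tagged alpha-DG that lacks glycosylation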
V-ATPase pHluor: regulators of yeast V-ATPase proton transport; S. cerevisiae, pHLuorin cytosolic pH fluorescence; response, % at 10 µM; 350,000 tested, 0.37% active; in the data active = response mostly above about 7.3%, no sharp cut-off; inactive = mostly below about 5.4%; also: actives read high
Lipid droplet: modulators of hepatic lipid droplet formation | AML12 mouse hepatocytes, oleate lipid droplets, BODIPY imaging | inhibition, % at 6.5 µM | 240,000 tested, 0.4% active | AID 1656;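 active = lipid droplet intensity inhibited by at least 50%, with more than 500 cells counted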
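Material – AML12 mouse liver cells · Also added – oleate loading, 100 µM · Compound dosing – 6.5 µM single-point dosing · Times – overnight treatment with compound plus oleate · Measured by – fluorescence imaging, 20x objective, two fields per well · Read-out – percent inhibition of filter-corrected integrated lipid droplet intensity per well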
ADAM10 inh: inhibits human ADAM10; recombinant ADAM10, EDANS/DABCYL FRET peptide cleavage, 3 h; inhibition, % at 7 µM; 370,000 tested, 0.62% active;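 active = inhibition above a per-campaign cutoff equal to the mean of compounds falling between control-based bounds plus 3 SD, cut at about 20% in these data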;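 also: 0% = DMSO wells while the 100% control is not disclosed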
Target sequence (O14672 214-748 limits assumed): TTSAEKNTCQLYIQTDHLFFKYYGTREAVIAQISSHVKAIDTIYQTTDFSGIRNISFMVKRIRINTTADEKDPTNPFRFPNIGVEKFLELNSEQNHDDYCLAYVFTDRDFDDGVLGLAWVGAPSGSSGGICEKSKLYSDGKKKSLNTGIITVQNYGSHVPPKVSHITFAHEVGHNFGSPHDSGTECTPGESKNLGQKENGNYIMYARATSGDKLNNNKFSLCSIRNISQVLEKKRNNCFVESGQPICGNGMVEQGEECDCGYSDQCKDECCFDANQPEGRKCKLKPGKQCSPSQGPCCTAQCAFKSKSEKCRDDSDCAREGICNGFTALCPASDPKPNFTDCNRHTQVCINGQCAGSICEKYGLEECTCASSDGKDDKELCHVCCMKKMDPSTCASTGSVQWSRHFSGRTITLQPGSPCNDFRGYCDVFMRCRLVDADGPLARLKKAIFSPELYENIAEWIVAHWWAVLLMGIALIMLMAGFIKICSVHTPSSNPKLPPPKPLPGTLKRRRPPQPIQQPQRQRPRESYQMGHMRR
aDG glyco conf: confirmation of alpha dystroglycan glycosylation activators | shares compounds with aDG glyco up | Pro5-aDG cells, alpha-DG glycosylation, IIH6 AlphaLISA; scaled to LARGE-overexpressing B10 cells as 100% | activation, % at 10 µM (by protocol) | 600 tested, 17% active | AID 651671;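 active = activation of at least 7% in one or more replicates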;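 also: cells exposed to compound for two days before detection; 0% = DMSO-treated Pro5 cells and 100% = DMSO-treated B10-LARGE cells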
* = called active by the depositor.

How did O=C(NNC(=S)Nc1ccc(Cl)cc1Cl)c1cccnc1 do in these assays?
ADAM17 inh: -2; MPTP inh: 6; aDG glyco up: 0; V-ATPase pHluor: -4; ADAM10 inh: 2

What do the screens show for `COc1ccc(NC(=O)c2ccccc2)c([N+](=O)[O-])c1`?
ADAM17 inh: -1; MPTP inh: 0; aDG glyco up: 0; V-ATPase pHluor: -2; Lipid droplet: 5; ADAM10 inh: 5

How did C=C(C)Cn1c(CCn2c3ccccc3c3ccccc32)n[nH]c1=S do in these assays?
ADAM17 inh: 1; MPTP inh: 2; aDG glyco up: 0; V-ATPase pHluor: 1; Lipid droplet: -14; ADAM10 inh: -10

What do the screens show for `CCN(C(=O)CC(C)C)c1nnc(Cn2nnc3ccccc32)s1`?
ADAM17 inh: -5; MPTP inh: 1; aDG glyco up: 3; V-ATPase pHluor: 2; Lipid droplet: 3; ADAM10 inh: -5

How did CC[N+](C)(CC)CC(O)COCC1COc2ccccc2O1 (stereo unspecified) do in these assays?
ADAM17 inh: -4; MPTP inh: -9; aDG glyco up: 4.6*; V-ATPase pHluor: -7; Lipid droplet: -3; ADAM10 inh: -7; aDG glyco conf: -1

How did C=CCn1c(=N)n(CC(=O)c2ccc(Cl)cc2)c2ccccc21 do in these assays?
ADAM17 inh: -5; MPTP inh: -1; aDG glyco up: 6.7*; V-ATPase pHluor: -1; Lipid droplet: -3; ADAM10 inh: -3; aDG glyco conf: 6.3*

How did CCCCN(C)CCNC(=O)c1cc(-c2cccnc2)nc2ccc(S(=O)(=O)N3CCC(C)CC3)cc12 do in these assays?
ADAM17 inh: 1; MPTP inh: -1; aDG glyco up: 5.4*; V-ATPase pHluor: 2; Lipid droplet: -7; ADAM10 inh: -5; aDG glyco conf: 4.2*

Results for COc1cccc(S(=O)(=O)NCc2ccc(C(=O)Nc3cccc(Cl)c3)cc2)c1 ?
ADAM17 inh: 6; MPTP inh: 2; aDG glyco up: 4.7*; V-ATPase pHluor: 3; Lipid droplet: 18; ADAM10 inh: 15; aDG glyco conf: 1

Results for O=C(COc1ccc(-c2ccccc2)cc1)NNC(=O)Nc1ccccc1 ?
ADAM17 inh: -8; MPTP inh: 0; aDG glyco up: 17*; V-ATPase pHluor: -2; ADAM10 inh: -5; aDG glyco conf: 1

What do the screens show for `CCNc1nc(SC(C)C(=O)OC)nc(N2CCOCC2)n1` (stereo unspecified)?
ADAM17 inh: -6; MPTP inh: -1; aDG glyco up: 66*; V-ATPase pHluor: -5; ADAM10 inh: -7; aDG glyco conf: -1

Results for CCCCCOc1ccc(NC(=O)C(=O)NCC2CCCN2CC)cc1 (stereo unspecified) ?
ADAM17 inh: -11; MPTP inh: 17; aDG glyco up: 11*; V-ATPase pHluor: 2; Lipid droplet: -3; ADAM10 inh: -1; aDG glyco conf: 15*

How did CCn1c(NCc2ccco2)nc2c1c(=O)n(C)c(=O)n2C do in these assays?
ADAM17 inh: -5; MPTP inh: 0; aDG glyco up: 6.3*; V-ATPase pHluor: 1; Lipid droplet: -3; ADAM10 inh: 0; aDG glyco conf: 0

What do the screens show for `CCCOc1ccc(-c2nn(-c3ccccc3)cc2/C=C2\SC(N)=NC2=O)cc1`?
ADAM17 inh: -3; MPTP inh: 4; aDG glyco up: 0; V-ATPase pHluor: -12; Lipid droplet: -13; ADAM10 inh: 2

What do the screens show for `CCOC(=O)[C@]12CCCCC/C=C\1N(CCc1ccc(Cl)cc1)C(=O)[C@H]2CC(=O)N1CCSCC1`?
ADAM17 inh: 2; ADAM10 inh: 4

How did CC(C)(N[C@@H](Cc1c[nH]c2ccccc12)C(=O)NCCc1c[nH]c2ccccc12)C(=O)NC1CCCCC1 do in these assays?
ADAM17 inh: 3; ADAM10 inh: 6

What do the screens show for `CC1(C)N=C(c2ccccc2)C(=O)N1`?
ADAM17 inh: -6; MPTP inh: -1; aDG glyco up: 0; V-ATPase pHluor: 3; Lipid droplet: 3; ADAM10 inh: 4

How did CCOC(=O)C1CCN(S(=O)(=O)c2ccc(C(C)=O)cc2)CC1 do in these assays?
ADAM17 inh: -1; MPTP inh: 0; aDG glyco up: 0; V-ATPase pHluor: -5; Lipid droplet: 10; ADAM10 inh: 0

What do the screens show for `NC(=O)c1c(N)[nH]c(C(=O)c2ccccc2)c1-c1ccccn1`?
ADAM17 inh: -3; ADAM10 inh: -4

How did O=C(Nc1cccc(C(F)(F)F)c1)OC1CCC12CCC(c1ccccc1)CC2 (stereo unspecified) do in these assays?
ADAM17 inh: -1; ADAM10 inh: 0

What do the screens show for `O=C(CCc1ccccc1)N[C@H]1[C@H](OCc2ccccc2)CCC[C@@]12C(=O)N(Cc1ccccc1)c1ccc(-c3cnccn3)cc12`?
ADAM17 inh: -75; ADAM10 inh: -263

What do the screens show for `O=C(O)c1ccccc1NSc1ccccc1[N+](=O)[O-]`?
ADAM17 inh: -6; MPTP inh: 8; aDG glyco up: 0; V-ATPase pHluor: -3; Lipid droplet: -31; ADAM10 inh: -23

How did COc1ccc(-c2ccc3c(c2)S(=O)(=O)c2cccc(C(=O)NCc4cccc(OC(F)(F)F)c4)c2C3=O)cc1OC do in these assays?
MPTP inh: -1; aDG glyco up: 18*; V-ATPase pHluor: -19; aDG glyco conf: 1

What do the screens show for `C[C@@H]1OCN(C)[C@H]2C[C@H]3c4[nH]c5cccc(-c6ccc7c(c6)OCO7)c5c4CCN3C[C@@H]12`?
ADAM17 inh: -12; ADAM10 inh: -59

Results for COC(=O)[C@]12C=CCN1[C@H](c1ccc(C(F)(F)F)cc1)c1c(c3ccccc3n1S(=O)(=O)c1ccc(C)cc1)C2 ?
ADAM17 inh: -11; ADAM10 inh: -36

How did Nc1ncnc2c1ncn2[C@@H]1O[C@H](COP(=O)(O)O)[C@@H](O)[C@H]1O do in these assays?
ADAM17 inh: -7; MPTP inh: 0; aDG glyco up: 0; V-ATPase pHluor: 11; Lipid droplet: -2; ADAM10 inh: -2

What do the screens show for `CCOC(=O)[C@@]12CN(C(=O)OC(C)(C)C)CC=C1N(Cc1ccc(OC)cc1)C(=O)[C@H]2CC(=O)N1CCN(C(=O)C2CC2)CC1`?
ADAM17 inh: 1; ADAM10 inh: 1

Results for CCCCCn1nnnc1C1(C)CCSCC(=O)N1Cc1ccco1 (stereo unspecified) ?
ADAM17 inh: 0; ADAM10 inh: 1

What do the screens show for `CN(C)CCCNC(=O)C[C@H]1C[C@H](C(=O)N2CCOCC2)[C@@]2(C)c3[nH]c4ccc(Cl)cc4c3CCN2C1=O`?
ADAM17 inh: -3; MPTP inh: -1; aDG glyco up: 5.2*; V-ATPase pHluor: 1; ADAM10 inh: -6; aDG glyco conf: -1
